Experimental data: ChEMBL document CHEMBL4219118, “Cathepsin B inhibitors: Further exploration of the nitroxoline core” (Bioorg Med Chem Lett, 2018); call rule not given here

Key:
[1] = biological target: T1, Cathepsin B (Homo sapiens, UniProt P07858); test: Inhibition of recombinant human cathepsin B exopeptidase activity assessed as inhibitory constant for enzyme-substrate-inhibitor complex using Abz-Gly-Ile-Val-Arg-Ala-Lys(Dnp)-OH as substrate in presence of pH 5 acetate buffer by fluorescence assay
[2] = biological target: T1, Cathepsin B; test: Inhibition of recombinant human cathepsin B exopeptidase activity assessed as inhibitory constant for enzyme-inhibitor complex using Abz-Gly-Ile-Val-Arg-Ala-Lys(Dnp)-OH as substrate in presence of pH 5 acetate buffer by fluorescence assay
[3] = biological target: T1, Cathepsin B; test: Inhibition of recombinant human cathepsin B endopeptidase activity assessed as inhibitory constant for enzyme-inhibitor complex using Z-Arg-Arg-AMC as substrate in presence of pH 4.5 acetate buffer by fluorescence assay
Outline: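 Recombinant cathepsin B endopeptidase activity assayed with the small substrate Z-Arg-Arg-AMC at pH 4.5. Acidic conditions chosen to shift the enzyme toward the closed (exopeptidase) conformation. Ki reported.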

[4] = biological target: T1, Cathepsin B; test: Inhibition of recombinant human cathepsin B endopeptidase activity assessed as inhibitory constant for enzyme-substrate-inhibitor complex using Z-Arg-Arg-AMC as substrate in presence of pH 6 phosphate buffer by fluorescence assay
[5] = biological target: T1, Cathepsin B; test: Non-competitive inhibition of recombinant human cathepsin B exopeptidase activity assessed as inhibitory constant for enzyme-inhibitor complex using Abz-Gly-Ile-Val-Arg-Ala-Lys(Dnp)-OH as substrate in presence of pH 5 acetate buffer by fluorescence assay
[6] = biological target: T1, Cathepsin B; test: Non-competitive inhibition of recombinant human cathepsin B endopeptidase activity assessed as inhibitory constant for enzyme-substrate-inhibitor complex using Z-Arg-Arg-AMC as substrate in presence of pH 6 phosphate buffer by fluorescence assay
[7] = biological target: T1, Cathepsin B; test: Non-competitive inhibition of recombinant human cathepsin B endopeptidase activity assessed as inhibitory constant for enzyme-inhibitor complex using Z-Arg-Arg-AMC as substrate in presence of pH 6 phosphate buffer by fluorescence assay
[8] = biological target: T1, Cathepsin B; test: Non-competitive inhibition of recombinant human cathepsin B exopeptidase activity assessed as inhibitory constant for enzyme-substrate-inhibitor complex using Abz-Gly-Ile-Val-Arg-Ala-Lys(Dnp)-OH as substrate in presence of pH 5 acetate buffer by fluorescence assay

| Structure (SMILES) | Ki [1] | Ki [2] | Ki [3] | Ki [4] | Ki [5] [µM] | Ki [6] [µM] | Ki [7] [µM] | Ki [8] [µM] |
| --- | --- | --- | --- | --- | --- | --- | --- | --- |
| CC(=O)c1ccc(-c2ccc(-c3ccc([N+](=O)[O-])c4cccnc34)n2C)cc1 | Not Active | Not Active | Not Active | Not Active | – | – | – | – |
| N#CCN(Cc1ccccc1)C(=O)c1cc([N+](=O)[O-])ccc1O | – | – | – | – | 96 | 342 | 342 | 96 |
| O=[N+]([O-])c1ccc(-c2occc2-c2ccc([N+](=O)[O-])c3cccnc23)cc1 | Not Active | Not Active | Not Active | Not Active | – | – | – | – |
| N#CCN(Cc1ccccc1)Cc1cc([N+](=O)[O-])ccc1O | Not Active | Not Active | Not Active | Not Active | – | – | – | – |
| O=[N+]([O-])c1ccc(-c2cc3ccccc3s2)c2ncccc12 | Not Active | Not Active | Not Active | Not Active | – | – | – | – |
| N#Cc1ccc(-c2ccc(-c3ccc([N+](=O)[O-])c4cccnc34)o2)cc1 | Not Active | Not Active | Not Active | Not Active | – | – | – | – |
| CN(CC#N)C(=O)c1cc([N+](=O)[O-])c2cccnc2c1O | – | – | – | – | 121 | 185 | 185 | 121 |
| N#CCNC(=O)c1cc([N+](=O)[O-])ccc1O | – | – | – | – | 168 | 271 | 271 | 168 |
| CN(CC#N)Cc1ccc2c([N+](=O)[O-])ccc(O)c2n1 | Not Active | Not Active | Not Active | Not Active | – | – | – | – |
| Nc1ccc2c([N+](=O)[O-])ccc(O)c2n1 | – | – | – | – | 329 | 202 | 202 | 329 |
| O=C(NCC1CCN(Cc2nc3ccccc3s2)CC1)c1cc([N+](=O)[O-])c2cccnc2c1O | Not Active | Not Active | Not Active | Not Active | – | – | – | – |
| O=[N+]([O-])c1ccc(-c2ccc[nH]2)c2ncccc12 | Not Active | Not Active | Not Active | Not Active | – | – | – | – |
| NC(=O)c1ccc([N+](=O)[O-])c2cccnc12 | Not Active | Not Active | Not Active | Not Active | – | – | – | – |
| Cc1cccc(-c2ccc([N+](=O)[O-])c3cccnc23)c1 | Not Active | Not Active | Not Active | Not Active | – | – | – | – |
| O=C(O)c1ccc2c([N+](=O)[O-])cc([N+](=O)[O-])c(O)c2n1 | Not Active | Not Active | Not Active | Not Active | – | – | – | – |
| Cc1ccc(-c2ccc([N+](=O)[O-])c3cccnc23)s1 | Not Active | Not Active | Not Active | Not Active | – | – | – | – |
| O=[N+]([O-])c1ccc(-c2ccco2)c2ncccc12 | Not Active | Not Active | Not Active | Not Active | – | – | – | – |
| Cn1cccc1-c1ccc([N+](=O)[O-])c2cccnc12 | – | – | – | – | 224 | 333 | 333 | 224 |
| O=C(c1cc([N+](=O)[O-])c2cccnc2c1O)N1CCOCC1 | – | – | – | – | 122 | 136 | 136 | 122 |
| O=[N+]([O-])c1ccc(Br)c2ncccc12 | Not Active | Not Active | Not Active | Not Active | – | – | – | – |
| CC1CCN(C(=O)c2cc([N+](=O)[O-])ccc2O)CC1 | Not Active | Not Active | Not Active | Not Active | – | – | – | – |
| Cc1ccc([N+](=O)[O-])c2cccnc12 | Not Active | Not Active | Not Active | Not Active | – | – | – | – |
| O=C(c1cc([N+](=O)[O-])ccc1O)N1CCCCC1 | Not Active | Not Active | Not Active | Not Active | – | – | – | – |
| N#Cc1ccc(-c2ccc([N+](=O)[O-])c3cccnc23)cc1 | Not Active | Not Active | Not Active | Not Active | – | – | – | – |

| Structure (SMILES) | Ki [1] | Ki [2] | Ki [3] | Ki [4] | Ki [5] [µM] | Ki [6] [µM] | Ki [7] [µM] | Ki [8] [µM] |
| --- | --- | --- | --- | --- | --- | --- | --- | --- |
| Cc1ccc2c([N+](=O)[O-])cc([N+](=O)[O-])c(O)c2n1 | Not Active | Not Active | Not Active | Not Active | – | – | – | – |
| O=[N+]([O-])c1ccc(-c2ccoc2)c2ncccc12 | Not Active | Not Active | Not Active | Not Active | – | – | – | – |
| N#CC1(NCc2cc([N+](=O)[O-])ccc2O)CC1 | Not Active | Not Active | Not Active | Not Active | – | – | – | – |
| O=[N+]([O-])c1ccc(-c2c(-c3ccc([N+](=O)[O-])c4cccnc34)oc3ccccc23)cc1 | Not Active | Not Active | Not Active | Not Active | – | – | – | – |
| O=[N+]([O-])c1ccc(O)c(CN2CCCCC2)c1 | Not Active | Not Active | Not Active | Not Active | – | – | – | – |
| CC(=O)c1ccc(-c2ccc(-c3ccc([N+](=O)[O-])c4cccnc34)s2)cc1 | Not Active | Not Active | Not Active | Not Active | – | – | – | – |
| O=[N+]([O-])c1ccc(-c2cc3ccccc3o2)c2ncccc12 | Not Active | Not Active | Not Active | Not Active | – | – | – | – |
| O=[N+]([O-])c1ccc(-c2ccccc2)c2ncccc12 | Not Active | Not Active | Not Active | Not Active | – | – | – | – |
| O=C(NCC1CCN(C2Cc3ccccc3C2)CC1)c1cc([N+](=O)[O-])c2cccnc2c1O | Not Active | Not Active | Not Active | Not Active | – | – | – | – |
| N#CCNCc1cc([N+](=O)[O-])ccc1O | Not Active | Not Active | Not Active | Not Active | – | – | – | – |
| CC(=O)c1ccc(-c2c(-c3ccc([N+](=O)[O-])c4cccnc34)oc3ccccc23)cc1 | Not Active | Not Active | Not Active | Not Active | – | – | – | – |
| O=[N+]([O-])c1ccc(-c2ccsc2)c2ncccc12 | Not Active | Not Active | Not Active | Not Active | – | – | – | – |
| O=C(c1cc([N+](=O)[O-])ccc1O)N1CCOCC1 | – | – | – | – | 176 | 237 | 237 | 176 |
| O=C(O)c1ccc([N+](=O)[O-])c2cccnc12 | Not Active | Not Active | Not Active | Not Active | – | – | – | – |
| N#Cc1ccc([N+](=O)[O-])c2cccnc12 | Not Active | Not Active | Not Active | Not Active | – | – | – | – |
| CN(CC#N)C(=O)c1cc([N+](=O)[O-])ccc1O | Not Active | Not Active | Not Active | Not Active | – | – | – | – |
| COCCN(CC1CCN(Cc2nc3ccccc3o2)CC1)C(=O)c1cc([N+](=O)[O-])c2cccnc2c1O | Not Active | Not Active | Not Active | Not Active | – | – | – | – |
| O=[N+]([O-])c1cccc(-c2ccc([N+](=O)[O-])c3cccnc23)c1 | Not Active | Not Active | Not Active | Not Active | – | – | – | – |
| O=[N+]([O-])c1ccc(O)c(CN2CCOCC2)c1 | – | – | – | – | 97 | 212 | 212 | 97 |
| CC1CCN(Cc2cc([N+](=O)[O-])ccc2O)CC1 | Not Active | Not Active | Not Active | Not Active | – | – | – | – |
| Cc1ccc(-c2ccc([N+](=O)[O-])c3cccnc23)cc1 | Not Active | Not Active | Not Active | Not Active | – | – | – | – |
| CN(CC#N)Cc1cc([N+](=O)[O-])ccc1O | Not Active | Not Active | Not Active | Not Active | – | – | – | – |
| O=C(O)c1ccc2c([N+](=O)[O-])ccc(O)c2n1 | – | – | – | – | 240 | 139 | 139 | 240 |
